Experimental data gathered from unrelated publications.
Protocols differ between the studies behind these lines. Converted amounts (≈) assume the structure as drawn.

SMILES | target or system | test | system | conditions | quantity | value
CC(=O)N1CCN(c2ccc(OCC3COC(Cn4ccnc4)(c4ccc(Cl)cc4Cl)O3)cc2)CC1 (stereo not shown) | Candida tropicalis | microbial growth, broth dilution | ATCC13803 | 48 h | MIC | 8 µg/mL
FC(F)(F)c1cc(OCc2cc(-c3ccccc3)no2)c2ccccc2n1 | DND41 | cell growth or viability, MTS | – | 72 h | IC50 | 65.2 µM
CC(=O)ON=C1C=CC(=C(C#N)c2ccccc2)C=C1 | Candida tropicalis | microbial growth, broth dilution | ATCC13803 | 48 h | MIC | 2 µg/mL
CC[C@H]1OC(=O)[C@H](C)[C@@H](O[C@H]2C[C@@](C)(OC)[C@@H](O)[C@H](C)O2)[C@H](C)[C@@H](O[C@@H]2O[C@H](C)C[C@H](N(C)C)[C@H]2O)[C@](C)(O)C[C@@H](C)/C(=N\OCOCCOC)[C@H](C)[C@@H](O)[C@]1(C)O | Streptococcus agalactiae | microbial growth | – | clinical isolate | MIC90 | 8 µg/mL (≈ 9.56 µM)
O=c1cc(OCc2cc(-c3ccc(Cl)cc3Cl)no2)c2ccccc2o1 | DND41 | cell growth or viability, MTS | – | 72 h | IC50 | > 100 µM
OC(Cn1cncn1)(Cn1cncn1)c1ccc(F)cc1F | Candida tropicalis | microbial growth, broth dilution | CGMCC2 | 48 h | MIC | 2 µM
CC(=O)NC[C@H]1CN(c2ccc(N3CCOCC3)c(F)c2)C(=O)O1 | Streptococcus agalactiae | microbial growth | – | clinical isolate | MIC90 | 1 µg/mL (≈ 2.96 µM)
N#Cc1ccc(-c2cc(COc3cc(C(F)(F)F)nc4ccccc34)on2)cc1 | DND41 | cell growth or viability, MTS | – | 72 h | IC50 | 43.7 µM
CN[C@H](CC(C)C)C(=O)N[C@H]1C(=O)N[C@@H](CC(N)=O)C(=O)N[C@H]2C(=O)N[C@H]3C(=O)N[C@H](C(=O)N[C@H](C(=O)O)c4cc(O)cc(O)c4-c4cc3ccc4O)[C@H](O)c3ccc(c(Cl)c3)Oc3cc2cc(c3O[C@@H]2O[C@H](CO)[C@@H](O)[C@H](O)[C@H]2O[C@H]2C[C@](C)(N)[C@H](O)[C@H](C)O2)Oc2ccc(cc2Cl)[C@H]1O | Streptococcus agalactiae | microbial growth | – | clinical isolate | MIC90 | 0.5 µg/mL (≈ 0.345 µM)
N#CC(=C1C=CC(=NOC(=O)OCc2ccccc2)C=C1)c1ccccc1 | Candida tropicalis | microbial killing, broth dilution | ATCC13803 | 48 h | MFC | 256 µg/mL (≈ 718 µM)
